Results on 6 compounds are retold here after ChEMBL document CHEMBL1154750 (J Med Chem, 2010).

Data set [1] is described as follows: Cytotoxicity against MDCK cells. The data set is classed as cell-based, Canis lupus familiaris. The conditions noted are these: dog. In short, it runs like this: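 Confluent 3-day-old MDCK monolayers in EMEM with 10% FBS were exposed to serial 2-fold dilutions (triplicate) for 72 h at 37 °C, 5% CO2. Cells were fixed and stained with crystal violet-formalin, dye was extracted, and OD was read at 550/630 nm. Viability is given relative to six mock-treated controls. CC50 comes from the mean dose-response curve of two independent assays.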

For data set [2], the target named is T1, Neuraminidase (Influenza A virus, UniProt B4URF0). The data set can be described thus: Inhibition of Influenza Virus A/Horneburg/IDT7489/08 (H1N1) neuraminidase. In outline: (§1)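 Swine H1N1 isolate NA measured by NA-Star chemiluminescence. The virus supernatant dilution giving 40:1 signal-to-noise was incubated with compound for 20 min at 37 C, then dioxetane sialic acid substrate (1:500) was added for 30 min at room temperature. Six untreated virus controls set to 100%. IC50 from n ≥ 4 assays, triplicate wells.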
T1 sequence (B4URF0 whole entry): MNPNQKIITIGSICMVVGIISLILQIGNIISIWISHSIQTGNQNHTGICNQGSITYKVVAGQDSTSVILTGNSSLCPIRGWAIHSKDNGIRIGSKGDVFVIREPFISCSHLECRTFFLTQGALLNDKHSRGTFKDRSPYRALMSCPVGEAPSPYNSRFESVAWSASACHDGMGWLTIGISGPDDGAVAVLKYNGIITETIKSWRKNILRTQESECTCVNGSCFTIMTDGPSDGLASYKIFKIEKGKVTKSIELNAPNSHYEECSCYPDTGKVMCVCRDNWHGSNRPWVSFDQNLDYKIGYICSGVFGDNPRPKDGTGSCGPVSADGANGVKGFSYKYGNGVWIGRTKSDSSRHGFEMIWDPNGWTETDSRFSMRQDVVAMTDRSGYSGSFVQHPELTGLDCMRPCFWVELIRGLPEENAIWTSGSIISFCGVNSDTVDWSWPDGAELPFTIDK

Data set [3] concerns the target T1, Neuraminidase. The data set can be described thus: Inhibition of Influenza Virus A/Brest/IDT7490/08 (H1N1) neuraminidase. In outline: as §1
In data set [4] the target is T1, Neuraminidase. The data set can be described thus: Inhibition of Influenza Virus A/Belzig/2/01 (H1N1) neuraminidase. More on the design: species or system Influenza A virus (A/swine/Belzig/2/2001(H1N1)). In short, it runs like this: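 Swine H1N1 NA assayed by NA-Star chemiluminescence. Compound was mixed with the diluted virus supernatant (dilution giving 40:1 signal-to-noise) for 20 min at 37 C, then substrate (1:500) was added for 30 min at room temperature. Activity relative to six untreated virus controls; IC50 from one assay, each concentration in triplicate.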

For the next data set, the system named is Influenza A virus. Kind of data set: Antiviral activity against Influenza A virus (A/Puerto Rico/8/34(H1N1)) in MDCK cells assessed as reduction in plaque number by plaque reduction assay. The conditions noted are these: A/Puerto Rico/8/1934(H1N1). A general note: In a plaque reduction assay, fewer plaques than in the control indicate reduced infectivity or spread.

The target in data set [5] is T1, Neuraminidase. The data set can be described thus: Inhibition of Influenza Virus A/Potsdam/15/81 (H1N1) neuraminidase.
Data set [6] deals with Neuraminidase (Influenza A virus (A/Puerto Rico/8/1934(H1N1)), UniProt P03468). The data set can be described thus: Inhibition of Influenza Virus A/PR/8/34 neuraminidase chemiluminescence-based enzyme inhibition assay. In outline: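 Chemiluminescent NA assay using NA-Star 1,2-dioxetane sialic acid substrate. Virus culture supernatant was serially 2-fold diluted in NA-Star buffer, and the dilution giving 40:1 signal-to-noise was used. Compound was preincubated with virus for 20 min at 37 C, then substrate (1:500) was added for 30 min at room temperature. Mean of six untreated virus controls set to 100%. IC50 from n = 3 assays, triplicate wells.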
Sequence of Neuraminidase (Influenza A virus (A/Puerto Rico/8/1934(H1N1)), UniProt P03468) (P03468 whole entry): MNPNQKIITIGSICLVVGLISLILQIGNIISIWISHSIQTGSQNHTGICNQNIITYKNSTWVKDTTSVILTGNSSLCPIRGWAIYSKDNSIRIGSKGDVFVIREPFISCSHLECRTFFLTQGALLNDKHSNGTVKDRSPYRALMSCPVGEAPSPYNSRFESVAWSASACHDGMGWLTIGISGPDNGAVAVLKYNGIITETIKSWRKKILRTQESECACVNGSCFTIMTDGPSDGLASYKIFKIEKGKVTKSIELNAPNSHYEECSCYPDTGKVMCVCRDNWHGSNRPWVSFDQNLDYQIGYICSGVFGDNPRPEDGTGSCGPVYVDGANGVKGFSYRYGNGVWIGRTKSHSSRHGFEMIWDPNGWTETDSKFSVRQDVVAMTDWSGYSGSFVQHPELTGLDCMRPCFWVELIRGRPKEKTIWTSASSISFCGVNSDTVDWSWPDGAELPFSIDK

In the case of `O=C(CCc1ccccc1)C[C@@H]1C[C@@H](c2ccccc2)c2c(cc(/C=C/c3ccccc3)oc2=O)O1` [KATSUMADAIN A], the CC50 in data set [1] is 66.9 µM. Further, the half-maximal inhibitory concentration (IC50) on Neuraminidase [2] amounted to 0.00111 µM; against Neuraminidase [3] it was 0.00164 µM; at Neuraminidase [4], 0.00059 µM; in the data set with Influenza A virus, 11.8 µM; at Neuraminidase [5], 0.00073 µM; in data set [6], 1.05 µM.
`O=C(/C=C(O)\C=C\c1ccccc1)CCc1ccccc1` registered an IC50 in data set [6] of 4.67 µM.
Same read-out and setting: the value for `O=C(/C=C/C=C/c1ccccc1)CCc1ccccc1` was 6.1 µM.
Still for that read-out and setting: the value for `O[C@@H](CCc1ccccc1)C[C@H](O)/C=C/c1ccccc1` was 29.8 µM.
On to `O[C@@H](CC/C=C/c1ccccc1)CCc1ccccc1`, for which, in data set [6], the IC50 came out at 4.13 µM.
Same read-out and setting: the result for `CC(C)=CCC/C(C)=C/CC/C(C)=C/CO` [FARNESOL] reads 81.4 µM.

Broadly, the CC50 is the concentration that lowers cell viability or growth by half. As usually defined, the IC50 is the concentration that gives 50% inhibition.
